Some results are limits rather than exact numbers.

Chain of Cannabinoid receptor 1 (Mus musculus, UniProt P47746) (P47746 whole entry): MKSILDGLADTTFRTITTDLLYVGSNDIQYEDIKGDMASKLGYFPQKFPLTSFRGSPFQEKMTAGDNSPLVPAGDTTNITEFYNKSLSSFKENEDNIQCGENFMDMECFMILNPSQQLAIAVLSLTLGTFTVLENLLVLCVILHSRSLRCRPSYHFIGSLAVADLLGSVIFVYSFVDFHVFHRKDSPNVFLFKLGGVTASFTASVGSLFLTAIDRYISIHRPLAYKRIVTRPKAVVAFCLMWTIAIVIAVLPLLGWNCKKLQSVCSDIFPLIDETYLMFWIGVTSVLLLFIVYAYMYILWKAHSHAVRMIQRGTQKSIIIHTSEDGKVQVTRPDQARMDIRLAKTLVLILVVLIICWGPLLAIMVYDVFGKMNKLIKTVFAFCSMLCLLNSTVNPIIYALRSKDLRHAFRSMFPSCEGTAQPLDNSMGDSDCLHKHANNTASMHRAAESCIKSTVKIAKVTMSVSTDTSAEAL

The target in the first test is T1, Transient receptor potential cation channel subfamily V member 1 (Homo sapiens, UniProt Q8NER1). The experiment in a line: Agonist activity at human recombinant TRPV1 expressed in HEK293 cells assessed as increase in intracellular calcium level relative to ionomycin. It counts as functional, cell-based. Put shortly: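 Stably transfected HEK-293 cells loaded 1 h at 25 °C with 4 µM Fluo-4 AM, washed, resuspended in Tyrode's buffer pH 7.4. Fluorescence (ex 488/em 516 nm) read at 25 °C with stirring, before and after compound at various concentrations. Efficacy relative to 4 µM ionomycin. EC50 is the concentration giving half-maximal [Ca2+]i rise, by sigmoidal fit. At least triplicate.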
T1 sequence (Q8NER1 whole entry): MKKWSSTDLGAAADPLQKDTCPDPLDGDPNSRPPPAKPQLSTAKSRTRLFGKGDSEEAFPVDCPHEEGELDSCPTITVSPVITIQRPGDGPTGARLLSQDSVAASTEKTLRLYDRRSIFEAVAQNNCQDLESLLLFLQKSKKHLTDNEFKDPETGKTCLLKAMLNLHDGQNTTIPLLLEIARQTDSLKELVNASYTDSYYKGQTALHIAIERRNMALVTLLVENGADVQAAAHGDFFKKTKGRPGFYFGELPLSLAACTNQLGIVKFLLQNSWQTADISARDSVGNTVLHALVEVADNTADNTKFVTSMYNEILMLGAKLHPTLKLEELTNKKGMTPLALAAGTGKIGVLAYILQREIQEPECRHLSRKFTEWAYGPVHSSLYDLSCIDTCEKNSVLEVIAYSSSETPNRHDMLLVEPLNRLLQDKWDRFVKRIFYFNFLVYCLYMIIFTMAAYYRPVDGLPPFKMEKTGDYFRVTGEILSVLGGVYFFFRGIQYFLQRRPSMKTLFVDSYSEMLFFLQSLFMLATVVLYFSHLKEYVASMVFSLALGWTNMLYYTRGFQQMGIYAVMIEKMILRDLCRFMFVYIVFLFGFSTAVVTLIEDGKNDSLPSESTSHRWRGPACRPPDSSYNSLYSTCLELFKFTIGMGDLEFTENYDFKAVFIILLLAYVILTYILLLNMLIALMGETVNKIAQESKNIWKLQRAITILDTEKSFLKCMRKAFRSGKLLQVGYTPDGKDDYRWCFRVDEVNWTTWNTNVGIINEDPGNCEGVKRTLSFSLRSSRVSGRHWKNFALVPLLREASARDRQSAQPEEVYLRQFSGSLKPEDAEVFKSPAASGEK
For orientation: Calcium assays in cells follow changes in intracellular calcium, usually with a dye or a luminescent sensor.
As a reminder, the Emax is the size of the effect at its maximum, as opposed to the concentration needed. Consider `CCCCC/C=C\C/C=C\C/C=C\C/C=C\CCCC(=O)N[C@H]1C[C@H]1O`, for which the Emax amounted to 65.8%.

Take `CCCCC/C=C\C/C=C\C/C=C\C/C=C\CCCC(=O)N[C@H]1C[C@@H]1O`: the Emax turned out to be 75.7%.

In the case of `CCCCC/C=C\C/C=C\C/C=C\C/C=C\CCCC(=O)N[C@@H]1C[C@@H]1O` [listing 1 of 2 here], the Emax came out at 76.5%.

Regarding `CCCCC/C=C\C/C=C\C/C=C\C/C=C\CCCC(=O)N[C@@H]1C[C@H]1O` [listing 1 of 2 here], the Emax is 80.3%.

`CCCCCCCC/C=C\CCCCCCCC(=O)N[C@@H]1C[C@@H]1O` [listing 1 of 2 here]: the Emax turned out to be 62.5%.

Consider `CCCCCCCC/C=C\CCCCCCCC(=O)N[C@@H]1C[C@H]1O` [listing 1 of 2 here], for which the Emax came out at 72.5%.

On to `CCCCCCC(C)(C)c1ccc([C@@H]2C[C@H](O)CC[C@H]2CCCO)c(O)c1` [CP-55940], for which the Emax is 83%.

For the next test, the target named is Cannabinoid receptor 1 (Homo sapiens, UniProt P21554). The experiment in a line: Displacement of [3H]CP-55940 from human recombinant CB1 receptor expressed in HEK293 cell membrane. It counts as cell membranes. For orientation: Loss of bound radioactivity is the signal in a displacement assay; it reports binding, not function.
Chain of Cannabinoid receptor 1 (Homo sapiens, UniProt P21554) (P21554 whole entry): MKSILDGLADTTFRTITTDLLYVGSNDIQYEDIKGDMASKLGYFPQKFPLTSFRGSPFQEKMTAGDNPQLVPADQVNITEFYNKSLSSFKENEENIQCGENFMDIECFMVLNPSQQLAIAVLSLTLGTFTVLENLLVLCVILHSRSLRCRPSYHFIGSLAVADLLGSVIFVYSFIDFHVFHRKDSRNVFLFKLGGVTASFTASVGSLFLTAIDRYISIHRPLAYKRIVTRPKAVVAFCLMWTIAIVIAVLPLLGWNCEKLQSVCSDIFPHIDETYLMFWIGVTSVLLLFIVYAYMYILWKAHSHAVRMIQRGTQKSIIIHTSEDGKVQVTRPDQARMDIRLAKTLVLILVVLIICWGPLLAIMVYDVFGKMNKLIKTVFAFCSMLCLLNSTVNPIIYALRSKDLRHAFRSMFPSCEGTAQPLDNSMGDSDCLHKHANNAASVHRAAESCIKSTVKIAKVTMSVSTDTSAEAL
As usually defined, the Ki is a dissociation constant, usually derived from enzyme kinetics or from competition with a known ligand. Take `CCCCCCCCCCCCCCCC(=O)N[C@@H]1C[C@@H]1O` (racemic): the Ki is over 10000 nM.

For the molecule `CCCCCCCCCCCCCCCC(=O)N[C@@H]1C[C@H]1O` (racemic), the Ki is over 10000 nM.

`CCCCCCCCCCCCCCCC(=O)NCCO` [PALMIDROL]: the Ki was over 5000 nM.

The target of the next test is Cannabinoid receptor 2 (Homo sapiens, UniProt P34972). The test is described as follows: Displacement of [3H]CP-55940 from human recombinant CB2 receptor expressed in HEK293 cell membrane. It counts as cell membranes.
Chain of Cannabinoid receptor 2 (P34972 whole entry): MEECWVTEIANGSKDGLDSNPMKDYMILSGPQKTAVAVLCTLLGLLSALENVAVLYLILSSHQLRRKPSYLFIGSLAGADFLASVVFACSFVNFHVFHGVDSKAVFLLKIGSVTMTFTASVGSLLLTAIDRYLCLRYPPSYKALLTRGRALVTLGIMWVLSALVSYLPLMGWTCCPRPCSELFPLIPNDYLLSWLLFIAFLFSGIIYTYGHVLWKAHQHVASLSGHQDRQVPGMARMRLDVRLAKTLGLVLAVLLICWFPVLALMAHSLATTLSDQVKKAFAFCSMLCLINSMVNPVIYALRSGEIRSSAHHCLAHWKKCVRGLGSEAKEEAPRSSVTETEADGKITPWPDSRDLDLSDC
Consider `CCCCCCCC/C=C\CCCCCCCC(=O)N[C@@H]1C[C@@H]1O` [listing 2 of 2 here], for which the Ki turned out to be 2040 nM.

Consider `CCCCCCCC/C=C\CCCCCCCC(=O)N[C@@H]1C[C@H]1O` [listing 2 of 2 here], for which the Ki was 4410 nM.

As for `CCCCC/C=C\C/C=C\C/C=C\C/C=C\CCCC(=O)N[C@@H]1C[C@@H]1O` [listing 2 of 2 here], the Ki came out at 200 nM.

`CCCCC/C=C\C/C=C\C/C=C\C/C=C\CCCC(=O)N[C@@H]1C[C@H]1O` [listing 2 of 2 here]: the Ki stood at 190 nM.

Turning to `CCCCC/C=C\C/C=C\C/C=C\C/C=C\CCCC(=O)N[C@H]1C[C@H]1O`, the Ki is 190 nM.

For `CCCCC/C=C\C/C=C\C/C=C\C/C=C\CCCC(=O)N[C@H]1C[C@@H]1O`, the Ki is 290 nM.

For the molecule `CCCCCCCC/C=C\CCCCCCCC(=O)N[C@@H]1C[C@@H]1O` (racemic), the Ki was 340 nM.

As to `CCCCCCCC/C=C\CCCCCCCC(=O)N[C@@H]1C[C@H]1O` (racemic), the Ki came out at 380 nM.

`CCCCC/C=C\C/C=C\C/C=C\C/C=C\CCCC(=O)N[C@@H]1C[C@@H]1O` (racemic): the Ki was found to be 150 nM.

On to `CCCCC/C=C\C/C=C\C/C=C\C/C=C\CCCC(=O)N[C@@H]1C[C@H]1O` (racemic), for which the Ki came out at 240 nM.

On to `CCCCCCCCCCCCCCCC(=O)N[C@@H]1C[C@@H]1O` (racemic), for which the Ki is over 10000 nM.

With `CCCCCCCCCCCCCCCC(=O)N[C@@H]1C[C@H]1O` (racemic), the Ki was over 10000 nM.

Take `COc1cc(CNC(=O)CCCC/C=C/C(C)C)ccc1O` [CAPSAICIN]: the Ki is over 10000 nM.

Take `CCCCCCCC/C=C\CCCCCCCC(=O)NCCO` [OLEOYLETHANOLAMIDE]: the Ki is over 10000 nM.

With `CCCCCCCCCCCCCCCC(=O)NCCO` [PALMIDROL], the Ki was over 5000 nM.

Another test has as its target Cannabinoid receptor 1 (Mus musculus, UniProt P47746). The experiment in a line: Agonist activity at CB1 receptor expressed in mouse brain membrane by [35S]GTPgammaS binding assay. It counts as functional, cell membranes. The essentials:
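Mouse brain membranes (10 µg/mL) preincubated 30 min at 30 °C with adenosine deaminase 0.5 U/mL, in Tris buffer with MgCl2, EDTA, NaCl, DTT, 0.1% BSA, 0.1 nM [35S]GTPγS, 30 µM GDP; compounds 60 min at 30 °C. Nonspecific with 30 µM GTPγS. Filtration, scintillation counting. 0.1% DMSO vehicle. Basal subtracted; EC50 and Emax by sigmoid nonlinear regression.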
A word on the EC50: it is the concentration that produces a half-maximal response. For `CCCCC/C=C\C/C=C\C/C=C\C/C=C\CCCC(=O)N[C@@H]1C[C@H]1O` [listing 2 of 2 here], the EC50 worked out at 780 nM.

In turn, `CCCCC/C=C\C/C=C\C/C=C\C/C=C\CCCC(=O)N[C@H]1C[C@@H]1O` yielded an EC50 of 2550 nM.

For another test, the target named is T1, Transient receptor potential cation channel subfamily V member 1. The experiment in a line: Agonist activity at human recombinant TRPV1 expressed in HEK293 cells assessed as increase in intracellular calcium level. It counts as functional, cell-based. Put shortly:
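Stably transfected HEK-293 cells loaded 1 h at 25 °C with 4 µM Fluo-4 AM, washed, resuspended in Tyrode's buffer pH 7.4. Efficacy relative to 4 µM ionomycin. EC50 is the concentration giving half-maximal [Ca2+]i rise, by sigmoidal fit. At least triplicate.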
`CCCCCCCC/C=C\CCCCCCCC(=O)N[C@@H]1C[C@@H]1O` [listing 2 of 2 here]: the EC50 was 150 nM.

With `CCCCCCCC/C=C\CCCCCCCC(=O)N[C@@H]1C[C@H]1O` [listing 2 of 2 here], the EC50 was found to be 13 nM.

As to `CCCCC/C=C\C/C=C\C/C=C\C/C=C\CCCC(=O)N[C@@H]1C[C@@H]1O` [listing 2 of 2 here], the 50% effective concentration (EC50) turned out to be 610 nM.

With `CCCCC/C=C\C/C=C\C/C=C\C/C=C\CCCC(=O)N[C@@H]1C[C@H]1O` [listing 2 of 2 here], the EC50 was found to be 23 nM.

For the molecule `CCCCC/C=C\C/C=C\C/C=C\C/C=C\CCCC(=O)N[C@H]1C[C@H]1O`, the EC50 was 2400 nM.

Consider `CCCCC/C=C\C/C=C\C/C=C\C/C=C\CCCC(=O)N[C@H]1C[C@@H]1O`, for which the EC50 was 47 nM.

With `CCCCCCCC/C=C\CCCCCCCC(=O)N[C@@H]1C[C@@H]1O` (racemic), the EC50 came to 3700 nM.

Take `CCCCCCCC/C=C\CCCCCCCC(=O)N[C@@H]1C[C@H]1O` (racemic): the EC50 came out at 60 nM.

As for `CCCCC/C=C\C/C=C\C/C=C\C/C=C\CCCC(=O)N[C@@H]1C[C@@H]1O` (racemic), the EC50 amounted to 1900 nM.

For `CCCCC/C=C\C/C=C\C/C=C\C/C=C\CCCC(=O)N[C@@H]1C[C@H]1O` (racemic), the EC50 is 50 nM.

On to `CCCCCCCCCCCCCCCC(=O)N[C@@H]1C[C@@H]1O` (racemic), for which the EC50 was determined as 26400 nM.

For the molecule `CCCCCCCCCCCCCCCC(=O)N[C@@H]1C[C@H]1O` (racemic), the EC50 came out at 40 nM.

Consider `CCCCC/C=C\C/C=C\C/C=C\C/C=C\CCCC(=O)NCCO` [ANANDAMIDE], for which the EC50 is 200 nM.

For the molecule `CCCCCCC(C)(C)c1ccc([C@@H]2C[C@H](O)CC[C@H]2CCCO)c(O)c1` [CP-55940], the EC50 turned out to be 10 nM.

Regarding `CCCCCCCC/C=C\CCCCCCCC(=O)NCCO` [OLEOYLETHANOLAMIDE], the EC50 is 3650 nM.

As for `CCCCCCCCCCCCCCCC(=O)NCCO` [PALMIDROL], the 50% effective concentration (EC50) is over 10000 nM.

The record behind these values is ChEMBL document CHEMBL1138475, “Conformationally constrained fatty acid ethanolamides as cannabinoid and vanilloid receptor probes” (J Med Chem, 2009).
